Usually pKa stands for the negative logarithm of the acid dissociation constant. Usually half-life stands for the time in which the quantity being followed falls by half. Read a high half-life as slow loss.

The nature of data set [1]: Dissociation constant (pKa) was determined by spectrophotometric method. The class given is physicochemical. Summed up: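 Compound (ca. 0.1 mM) first dissolved in phosphate buffer pH 2.2 (μ = 0.1); UV-visible spectrum recorded, then pH raised in ca. 0.5-unit steps to pH 10 with NaOH, spectrum taken at each step. pKa calculated from the pH-dependent shift in λmax of the two intense UV bands.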

For the next data set, the species on record is Mus musculus. The data set can be described thus: Compound was evaluated for lethal dose against mouse brain. It counts as toxicity, organism-based. The conditions noted are these: in vivo.
Data set [2] is described as follows: Pseudo-first-order rate constant was determined in pH 7.4 phosphate buffer in presence 0.5 mM EDTA. It counts as ADME.
Data set [3] in a line: Pseudo-first-order rate constant was determined in pH 7.4 phosphate buffer in presence 50 mM EDTA. The class given is ADME.
Data set [4] is described as follows: Compound was autooxidized for 2 hour at 37 degree Celsius in pH 7.4 Pseudo-first-order rate constant. The class given is ADME. The note with it: pH 7.4, 2 h. Summed up: (§1)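 5,7-DHT (0.5–1.0 mM) autoxidised at 37 °C in pH 7.4 phosphate buffer (μ = 0.2), with air vigorously bubbled through. Loss of 5,7-DHT was followed by HPLC peak area (reversed-phase RP-18; triethylamine/acetic acid mobile phase, pH 3.30; UV detection at 254 nm). The rate constant came from linear ln(peak area) vs time plots over the first 2 h.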

Data set [5] in a line: Compound was autooxidized for 2 hour at 37 degree Celsius in pH 7.4 phosphate buffer Pseudo-first-order rate constant. It counts as ADME. The conditions noted are these: pH 7.4, 2 h. Summed up: as §1
Data set [6] is described as follows: Dissociation constant (pKa) was reported after potentiometric titration with 0.2 mM KOH. It counts as physicochemical.
The nature of data set [7]: Pseudo-first-order rate constant was determined in pH 7.4 phosphate buffer in presence 70 mM EDTA. It counts as ADME.
A short description of data set [8]: Compound was autooxidized for 2 hour at 37 degree Celsius in pH 7.4 phosphate buffer pseudo-first-order rate constant 0.1 mM EDTA. It counts as ADME. The conditions noted are these: pH 7.4, 2 h.
The nature of data set [9]: Half-life was reported for slow rate of autooxidation reaction. It counts as ADME.
Data set [10] is described as follows: Half-life was reported for stability at pH 8. The class given is physicochemical. The note with it: buffer.

`NCCc1c[nH]c2c1C(=O)C(O)=C(C1=C(O)c3[nH]cc(CCN)c3C(=O)C1=O)C2=O`: the pKa in data set [1] came to 6.5.
As to `NCCc1c[nH]c2c1C(=O)C(=O)C=C2O`, the LD50 in the data set filed under Mus musculus was 21 µg. Besides, the pKa in data set [1] worked out at 5.6.
Take `NCCc1c[nH]c2c(O)cc(O)cc12`: the K is 0.017 min⁻¹ in data set [2]; 0.014 min⁻¹ in data set [3]; 0.046 min⁻¹ in [4]; 0.012 min⁻¹ in data set [5]; 0.015 min⁻¹ in data set [7]; 0.012 min⁻¹ in data set [8]. In [6], the pKa worked out at 4.8.
`CC1(C)CC=CN1[O]`: the values for the half-life in data set [9] and in [10] were 1 min and 35 min, respectively.

For the origin of these results see ChEMBL document CHEMBL1125074, “Autoxidation of the serotonergic neurotoxin 5,7-dihydroxytryptamine” (J Med Chem, 1990).
